Activity calls are given as the source filed them. The calls are words filed in the database; no cut-off is given here.

The nature of data set [1]: Solubility in ddIH2O. The format is physicochemical. The settings on record: ddIH2O (double-deionized water).
Data set [2] in a line: Drug level in pH 7.4 PBS treated with 2-(3-(2-Aminoethoxy)-2-naphthamido)-5-chlorophenyl 3-(3- Aminopropoxy)-2-naphthoate Dihydrochloride assessed as compound formation by NMR analysis. Conditions: buffer. It counts as physicochemical.
For data set [3], the species on record is Homo sapiens. Briefly: Synergistic potentiation of 2-(3-(2-Aminoethoxy)-2-naphthamido)-5-chlorophenyl 3-(3- Aminopropoxy)-2-naphthoate Dihydrochloride-induced inhibition of CREB (unknown origin) expressed in HEK293T cells assessed as inhibition of forskolin-induced CREB transcription activity by measuring combination index at 5 to 10 uM incubated for 30 mins by luciferase reporter gene assay based Chou-Talalay method. It counts as cell-based. The procedure, abridged:
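CRE-driven Renilla luciferase reporter in transfected HEK293T cells. Combinations were added 30 min before Fsk (10 μM) for 5 h. Activity was normalised to protein. Combination indexes were calculated by the Chou-Talalay method: CI > 1.0 antagonism, CI = 1.0 additive, CI < 1.0 synergy.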
In general terms: A reporter such as luciferase makes a cellular process visible.

Data set [4] has as its system MDA-MB-231. The experiment in a line: Growth inhibition of human MDA-MB-231 cells at 0.5 to 1 uM incubated for 72 hrs by MTT assay. It counts as functional, cell-based. The procedure, abridged: (§1)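 MDA-MB-231 cells were seeded at 1000/well, attached overnight, then given compounds (alone or combined) for 72 h at 37 °C. MTT (0.5 mg/mL) was added for 3 h, formazan dissolved in DMSO, and A570 read. Growth % = 100×(A_treated − A_initial)/(A_control − A_initial), with time-0 baseline.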
Background: Formazan colour is commonly taken as a measure of viable cells.

A short description of data set [5]: Inhibition of CREB (unknown origin) expressed in HEK293T cells assessed as inhibition of forskolin-induced CREB transcription activity incubated for 30 mins by luciferase reporter gene assay. It counts as cell-based. Conditions: Homo sapiens, HEK-293T, 0.5 h. The procedure, abridged: (§2)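 HEK293T cells were transfected for 3 h with pCRE-RLuc (Renilla luciferase driven by three tandem CRE copies), then replated and left to attach overnight. Compounds, alone or combined, were added 30 min before Fsk (10 μM), followed by 5 h at 37 °C. Renilla luciferase was normalised to well protein (RLU/μg). IC50 came from nonlinear regression; at least two independent experiments in triplicate.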

The test system of data set [6] is MDA-MB-231. The experiment in a line: Synergistic potentiation of 2-(3-(2-Aminoethoxy)-2-naphthamido)-5-chlorophenyl 3-(3- Aminopropoxy)-2-naphthoate Dihydrochloride-induced growth inhibition of human MDA-MB-231 cells incubated for 72 hrs by MTT assay. It counts as functional. The procedure, abridged:
as §1

A short description of data set [7]: Inhibition of Kix-Kid interaction (unknown origin) by biochemical split Renilla luciferase complementation assay. More on the design: species or system Homo sapiens.
The species named for data set [8] is Homo sapiens. Briefly: Synergistic potentiation of 50 nM 2-(3-(2-Aminoethoxy)-2-naphthamido)-5-chlorophenyl 3-(3- Aminopropoxy)-2-naphthoate Dihydrochloride-induced inhibition of CREB in HEK293T cells assessed as inhibition of Fsk-induced NR4A2 gene expression at 5 uM pre-incubated for 1 hr before Fsk stimulation for 45 mins by qRT-PCR analysis. The format is cell-based. The gist of the method:
(§3)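 HEK293T cells in DMEM/10% FBS were pretreated with compounds, singly or in combination, for 1 h, then stimulated with Fsk (10 μM) for 45 min. Total RNA was isolated and NR4A2 transcript measured by qRT-PCR using the ΔΔCt method, with HPRT as reference. SEM of two independent experiments in triplicate; Student t-test.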

Data set [9] is filed under the species Homo sapiens. The experiment in a line: Inhibition of CREB in HEK293T cells assessed as inhibition of Fsk-induced NR4A2 gene expression at 5 uM pre-incubated for 1 hr before Fsk stimulation for 45 mins by qRT-PCR analysis. It counts as cell-based. The gist of the method: as §3
In general terms: In qPCR the cycle at which signal appears reflects the starting amount.

The species named for data set [10] is Homo sapiens. The experiment in a line: Synergistic potentiation of 2-(3-(2-Aminoethoxy)-2-naphthamido)-5-chlorophenyl 3-(3- Aminopropoxy)-2-naphthoate Dihydrochloride-induced inhibition of CREB (unknown origin) expressed in HEK293T cells assessed as inhibition of forskolin-induced CREB transcription activity at 5 to 10 uM incubated for 30 mins by luciferase reporter gene assay. It counts as cell-based. The procedure, abridged: as §2

Data set [11] is described as follows: Drug metabolism in pH 7.4 PBS assessed as 3,4-Dihydronaphtho[2,3-f][1,4]oxazepin-5(2H)-one formation by NMR analysis.
Data set [12] can be described thus: Drug metabolism in pH 7.4 PBS assessed as 3-(3-aminopropoxy)-N-(4-chloro-2-hydroxy-phenyl)naphthalene-2-carboxamide formation by NMR analysis.
A short description of data set [13]: Drug metabolism in pH 7.4 PBS assessed as tert-butyl 3-(3-(2-(tert-butoxycarbonyloxy)-4-chlorophenylcarbamoyl)naphthalen-2-yloxy)propylcarbamate formation by NMR analysis.

One may read the solubility as the concentration that dissolves in the medium under given conditions. Low readings indicate little dissolved substance, high ones much dissolved substance. Turning to `Cl.NCCCOc1cc2ccccc2cc1C(=O)NCCOc1cc2ccccc2cc1C(=O)Nc1ccc(Cl)cc1O`, the solubility in [1] is < 0.5 mg/mL.
In the case of `CC(C)(C)OC(=O)NCCCOc1cc2ccccc2cc1C(=O)Nc1ccc(Cl)cc1OC(=O)C(C)(C)C`, the Drug uptake result in data set [2] is “Active”.
One may read the IC50 as the concentration at which inhibition is half-maximal. Take `NCCCOc1cc2ccccc2cc1C(=O)Nc1ccc(Cl)cc1O`: the CI is < 1 in the data set filed under Homo sapiens [3] and <1 with MDA-MB-231 [6]. In the data set with MDA-MB-231 [4], the “growth inhibition (GI)” value is “inactive”. Besides, the IC50 in data set [5] is 26.3 µM; in [7], > 50 µM. For the same compound, the result in the data set filed under Homo sapiens [8] and in the data set filed under Homo sapiens [10] was Active. Besides, the Drug uptake entry in data set [2] is listed as “Active”. In addition, the inhibition entry in the data set filed under Homo sapiens [9] was “inactive”.
As to `O=C1NCCOc2cc3ccccc3cc21`, the IC50 in data set [5] is > 50 µM. Further, the Drug uptake entry in [2] is recorded as “Active”. The outcome in the data set listed under Homo sapiens [10] was inactive.
Consider `Cl.Cl.NCCCOc1cc2ccccc2cc1C(=O)Oc1cc(Cl)ccc1NC(=O)c1cc2ccccc2cc1OCCN`, for which, in data set [5], the 50% inhibitory concentration (IC50) was found to be 0.25 µM. Also, the Drug metabolism in [11] was 29%; in [12] it was “Metabolite detected”; in data set [13], 47%. In data set [1], the solubility was > 100 mg/mL.

The record behind these values is ChEMBL document CHEMBL4376841, “Discovery of a Synergistic Inhibitor of cAMP-Response Element Binding Protein (CREB)-Mediated Gene Transcription with 666-15” (J Med Chem, 2019).
